High-throughput results (PubChem BioAssay)
RGS4 pot: RGS4 potentiation or activation; B-score at 10 µM; 310,000 tested, 0.92% active; AID 463111; HEK293 M3R/inducible RGS4, carbachol calcium flux Fluo4; active compounds read low;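 active = B-score of the integrated calcium signal more than 4 SD below the library mean, with starting fluorescence not abnormally high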;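 note: negative B-score means reduced calcium response which marks RGS4 activation or potentiation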
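Assay system: HEK293 FlpIn-TREx cells, stable M3R, doxycycline-inducible RGS4 / Probe or stimulus: carbachol, ECmax concentration / Times: overnight RGS4 induction, 30 min dye load 37 °C, 20 min compound RT / Signal: kinetic calcium fluorescence imaging with Fluo4-AM dye, 2 µM / Measure: Agonist-evoked peak-minus-minimum fluorescence over baseline, integrated ratio, B score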
MrgX1 ag: agonists of human MrgX1 receptor; B-score at 10 µM; MrgX1-HEK293 cells, Fluo-4 calcium fluorescence, agonist mode; active compounds read high; 310,000 tested, 0.44% active;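 active = calcium response B-score plate-corrected fluorescence ratio at least 3 library SD, with starting fluorescence B-score inside 5 SD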
Target sequence (Q96LB2 whole entry, looked up): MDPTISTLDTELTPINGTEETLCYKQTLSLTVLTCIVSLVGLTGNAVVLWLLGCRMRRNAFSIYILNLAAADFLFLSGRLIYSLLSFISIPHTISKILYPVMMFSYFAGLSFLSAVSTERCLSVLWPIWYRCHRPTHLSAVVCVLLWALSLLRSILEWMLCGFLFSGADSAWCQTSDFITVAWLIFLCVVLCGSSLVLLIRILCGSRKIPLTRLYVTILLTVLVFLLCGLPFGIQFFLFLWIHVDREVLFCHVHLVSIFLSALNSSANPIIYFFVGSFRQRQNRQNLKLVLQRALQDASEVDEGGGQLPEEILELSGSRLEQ
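Material: MrgX1-expressing HEK293 cells; input: 15,000 cells per well; doses: test compound given as first of three sequential additions; schedule: overnight plating before 1 h dye loading; technique: Fluo-4 NW calcium-flux fluorescence, kinetic read; evaluation: baseline-normalised fluorescence change ratio, B-scored; control set: plate-wise positive and negative controls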
MrgX1 PAM: allosterically activates human MrgX1 receptor signaling | Q96LB2 | 310,000 tested, 0.63% active | MrgX1-HEK293, Fluo-4 calcium flux, FDSS; active compounds read high | B-score at 10 µM;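 active = plate-corrected calcium response at least 3 library SD above typical, normal starting fluorescence, not activating the receptor alone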;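 note: compound read alongside a low EC10 to EC30 dose of BAM8-22 agonist; peak minus trough fluorescence over baseline measured at the second addition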
Kir21 inh: inhibitors of mouse Kir2.1 inward-rectifier potassium channel; HEK293-Kir2.1, FluxOR thallium flux fluorescence; active compounds read low; 310,000 tested, 0.85% active; B-score at 10 µM;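 active = fluorescence ratio B-score at or below minus 3 SD of library scores, with starting-brightness B-score within 2 SD, cut at about -4.2 in these data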;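 note: channel flux triggered by added potassium and thallium sulfate stimulus; B-score of peak minus minimum fluorescence over baseline after thallium stimulus; more negative B-score means stronger Kir2.1 block with less thallium influx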
Target sequence (P35561 whole entry, looked up): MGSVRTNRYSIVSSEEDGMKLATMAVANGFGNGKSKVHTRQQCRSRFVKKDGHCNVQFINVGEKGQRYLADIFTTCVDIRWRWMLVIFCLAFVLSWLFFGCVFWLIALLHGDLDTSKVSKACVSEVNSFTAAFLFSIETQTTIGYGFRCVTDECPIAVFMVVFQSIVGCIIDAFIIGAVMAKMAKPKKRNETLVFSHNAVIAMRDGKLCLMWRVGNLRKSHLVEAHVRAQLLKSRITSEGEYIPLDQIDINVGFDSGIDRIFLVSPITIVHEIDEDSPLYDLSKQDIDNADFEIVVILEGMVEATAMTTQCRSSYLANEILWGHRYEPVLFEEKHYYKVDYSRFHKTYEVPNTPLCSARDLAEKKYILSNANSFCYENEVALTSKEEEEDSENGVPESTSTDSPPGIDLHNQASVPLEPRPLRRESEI
MrgX1 antag: blocks BAM8-22 activation of human MrgX1 receptor. B-score at 10 µM. AID 588676. MRGX1-HEK293 calcium flux, Fluo-4, BAM8-22 antagonism; active compounds read low. Q96LB2. 310,000 tested, 1.3% active;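 active = calcium-response B-score plate-corrected more than 3 library SD below zero, starting fluorescence within 5 deviations, no agonist response on first addition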;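 note: peak minus trough fluorescence over baseline after final BAM8-22 challenge near maximal dose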
RGS4 block: human RGS4 inhibition; B-score at 10 µM; 310,000 tested, 0.45% active; HEK293 M3R/RGS4 inducible, Fluo-4 calcium flux; active compounds read high; triggered by carbachol at its EC20; P49798; AID 463165;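 active = B-score, a plate-corrected calcium signal, over three deviations above library mean, with baseline fluorescence within five deviations of library mean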;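 note: RGS4 expression induced by doxycycline in cells with stable M3 receptor; B-score is computed from the integrated fluorescence ratio over baseline after carbachol; higher B-score means a larger calcium signal and so more RGS4 inhibition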
MrgX1 ant reconf: confirmation of human MrgX1 receptor antagonists. AID 602420. shares compounds with MrgX1 antag. MrgX1-HEK293, BAM8-22 calcium flux, Fluo-4; active compounds read low. remaining BAM8-22 calcium response % of control (active compounds read low), % at 10 µM. 2,300 tested, 19% active;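 active = remaining agonist calcium response no higher than 100% minus 3 SD of agonist-only control wells, with starting fluorescence near control levels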;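 note: agonist BAM8-22 given at a near maximal EC90 to ECmax level; peak minus minimum fluorescence divided by baseline after agonist addition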
HEK293 Ca flux: counter-screen for MrgX1 antagonists: effect in parental HEK293 cells; shares compounds with MrgX1 antag; Fluo-4 calcium fluorescence, FDSS; fluorescence ratio F(max-min)/F0 at 10 µM; 4,000 tested, 2% active;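 active = duplicate-averaged calcium fluorescence ratio at least three times the standard deviation of buffer wells, a nonspecific response in parental cells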
HEK293 Ca counter: counter-screen for MrgX1 allosteric activators: effect in parental HEK293 cells | shares compounds with MrgX1 antag | parental HEK293 calcium flux, Fluo-4 fluorescence ratio; active compounds read high | fluorescence ratio F(max-min)/F0 at 10 µM | 4,000 tested, 0.4% active | AID 624114;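 active = calcium fluorescence ratio, averaged over duplicates, at least 3 SD of the buffer-well ratio, meaning a nonspecific response in receptor-free cells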;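 note: untransfected parental HEK293 lacking MrgX1 used as counterscreen for MrgX1 allosteric activators; fluorescence change taken during the second addition on a kinetic imager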
HEK293 Ca cntr2: MrgX1 activator counter-screen hit in parental HEK293 cells. shares compounds with MrgX1 antag. Fluo-4 calcium fluorescence (FDSS); active compounds read high. fluorescence ratio F(max-min)/F0 at 10 µM. 4,000 tested, 8.7% active. AID 624115;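 active = calcium fluorescence ratio at least three times the spread of buffer wells, meaning a non-specific response in parental cells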
An asterisk follows results filed as active; i = inactive; . = no result given. Compounds with a hit are over-represented: about 4.1% of the library has one in this group of screens.

SMILES | RGS4 pot | MrgX1 ag | MrgX1 PAM | Kir21 inh | MrgX1 antag | RGS4 block | MrgX1 ant reconf | HEK293 Ca flux | HEK293 Ca counter | HEK293 Ca cntr2
CN1CCN(S(=O)(=O)c2cccc(C(=O)Nc3ccccc3N3CCCC3)c2)CC1 | i | i | i | -2.4 | -4.6* | i | i | i | i | i
CCOC(=O)CNC(=O)N1CCCC(C(=O)c2cc(C)c(OC)c(C)c2)C1 (centres undefined) | i | i | i | 2.3 | i | i | . | . | . | .
O=C(c1ccccc1)c1ccc(CN2C(=O)c3ccccc3C2=O)o1 | i | i | i | -1.4 | -5.2* | i | i | i | i | i
CCOc1ccc(N/C(=C(/C(Cl)=C(Cl)Cl)[N+](=O)[O-])n2cncn2)cc1 | i | i | i | -1.1 | i | i | . | . | . | .
CC1(C)Cc2c(C#N)c(N)n(-c3ccccc3)c(=O)c2CO1 | i | i | i | 2.5 | -13* | i | i | i | i | i
O=C1N=C(N2CCN(c3ccccc3)CC2)S/C1=C/c1ccco1 | i | i | i | -0.07 | i | i | . | . | . | .
O=C1CCC(=O)N1CN(C(=O)c1ccco1)c1ccccc1 | i | i | i | 1 | -6.6* | i | i | i | i | i
COC1=CC(=Cc2c(N)n3nc(CC(=O)N4CCOCC4)sc3nc2=O)C=C(OC)C1=O | i | i | i | -12 | i | i | . | . | . | .
CCOC(=O)CNc1c(N2CCN(c3ccccn3)CC2)c(=O)c1=O | i | i | i | 0.03 | -6.5* | i | i | i | i | i
N#CC1=C(N)Oc2cc3c(cc2C1c1ccc(Cl)cc1)OCO3 (centres undefined) | i | i | i | -1.4 | -7.9* | i | i | i | i | i
Cc1ccc(OCCCNC2CCCC2)cc1 | i | i | i | 2.4 | i | i | . | . | . | .
CC(C)(C)CN1CCC(Oc2cccc(C(=O)NCCCOc3cccnc3)c2)CC1 | i | i | i | -0.2 | i | i | . | . | . | .
Clc1ccc(-c2nc3ccccn3c2CN2CCCCC2)cc1 | i | i | i | 0.01 | i | i | . | . | . | .
CC(=O)Nc1nonc1NC(=O)CSC1=NCCS1 | i | i | i | 2.4 | i | i | . | . | . | .
COc1cc(OC)cc(C(=O)N2CCN(Cc3cccc(F)c3)CC2)c1 | i | i | i | -2.1 | i | i | . | . | . | .
CCOc1ccc(NC(=O)CN2CCN(S(=O)(=O)c3ccc(Cl)cc3)CC2)cc1 | i | i | i | -0.69 | -4.5* | i | i | i | i | i
CCN1CCN(CCNC(=O)c2ccc(/C=C3\Sc4ccccc4N(Cc4ccccc4F)C3=O)cc2)CC1 | -7* | i | i | -4.7* | -13* | i | i | i | i | i
O=C(COc1ccccc1)Nc1nnc(-c2ccccc2Cl)o1 | i | i | i | 1 | -7.9* | i | i | i | i | i
Cc1sc(NC(=O)c2sc3nc4c(C)cccc4cc3c2N)c(C#N)c1C | i | i | i | 0.05 | -6.2* | i | 60%* | i | i | i
CCOCCCN(CCC#N)C(=O)C1CCN(S(=O)(=O)c2ccc(-n3cnnn3)cc2)CC1 | i | i | i | -0.27 | i | i | . | . | . | .
CCOC(=O)c1nnn(-c2nonc2N)c1-c1cccc2ccccc12 | i | i | i | -1.9 | i | i | . | . | . | .
CC(Oc1ccccc1F)C(=O)NC1CCS(=O)(=O)C1 (centres undefined) | i | i | i | -0.5 | i | i | . | . | . | .
COc1ccc(C(=O)Oc2cc(C(=S)N3CCOCC3)ccc2OC)cc1 | i | i | i | 0 | i | i | . | . | . | .
CCC(Sc1nc2c(cnn2-c2ccccc2)c(=O)[nH]1)C(=O)OC (centres undefined) | i | i | i | 1 | -5.2* | i | 82%* | i | i | i
COc1ccccc1CNC(=O)[C@@H]1CCCN1S(=O)(=O)c1ccc(C)cc1 | i | i | i | -1.3 | -6.6* | i | i | i | i | i
SMILES | RGS4 pot | MrgX1 ag | MrgX1 PAM | Kir21 inh | MrgX1 antag | RGS4 block | MrgX1 ant reconf | HEK293 Ca flux | HEK293 Ca counter | HEK293 Ca cntr2
O=C1c2cnccc2CN1Cc1ccccc1 | i | i | i | 0.09 | -5.3* | i | i | i | i | i
O=C(Nc1nnc(C2CC2)s1)c1ccc(Cl)c(S(=O)(=O)N2CCc3ccccc3C2)c1 | i | i | i | 0.65 | -6.4* | i | 63%* | i | i | i
Cn1c(SCC(=O)c2c(N)n(C)c(=O)n(C)c2=O)nnc1-c1ccccc1F | i | i | i | 1.9 | -5.2* | i | i | i | i | i
CC(=O)Nc1ccc(S(=O)(=O)Nc2cc(C)c(-n3nc4ccccc4n3)cc2O)cc1 | i | i | i | -0.91 | -5.2* | i | i | i | i | i
COc1cc(/C=C(/C#N)C(=O)Nc2ccccc2)c(Br)cc1OCc1ccc(C(=O)O)cc1 | i | i | i | -1.1 | i | i | . | . | . | .
Cc1noc(C)c1CSc1ncnc2ccccc12 | i | i | i | -0.29 | -7.7* | i | i | i | i | i
CCN=C1S/C(=C\c2ccc(-c3cccc(C(=O)O)c3)o2)C(=O)N1CC | i | i | i | 2.1 | i | i | . | . | . | .
CCOc1cc(/C=C/C(=O)c2ccc(C)cc2)ccc1OCC(=O)N(C)C | i | i | i | -0.41 | i | i | . | . | . | .
Cc1ccc(N(CC(=O)NCc2ccc3c(c2)OCO3)S(=O)(=O)c2c(C)noc2C)cc1 | i | i | i | -2.3 | i | i | . | . | . | .
CC(=O)Nc1cccc(C(=O)OC(C)C(=O)NC(=O)NC2CCCCC2)c1 (centres undefined) | i | i | i | 0.12 | -9.9* | i | i | i | i | i
